Measurements published in ChEMBL document CHEMBL3526003, “Pharmacokinetics of the monohydroxy derivative of oxcarbazepine and its enantiomers after a single intravenous dose given as racemate compared with a single oral dose of oxcarbazepine” (Drug Metab Dispos, 2011).
Values belong to the compound of their own block, whether it stands above or below them.

Assays:
[1] = Drug excretion in human urine assessed as total amount of drug eliminated treated with oxcarbazepine at 300 mg, po administered as one-film coated tablet by high-performance liquid chromatography; type: ADME, organism-based; conditions: read-out: Ae
Outline: (§1)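 300 mg oral tablet given to 12 healthy adults. Urine was collected in fractions up to 72 h and kept at 2–8 °C, then frozen at -20 °C. Analytes were measured by HPLC before and after β-glucuronidase hydrolysis (pH 6.7, 37 °C, about 15 h). Renal clearance was Ae/plasma AUC. Urinary terminal half-life came from log-linear slopes between 4–18 h and 40–64 h.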

[2] = Terminal half life in human urine treated with oxcarbazepine at 300 mg, po administered as one-film coated tablet by high-performance liquid chromatography; type: ADME, organism-based; conditions: read-out: beta t1/2 (converted); outline: as §1
[3] = Terminal half life in human urine treated with monohydroxy derivative of OXC at 250 mg, iv administered as infusion over 30 mins by high-performance liquid chromatography; type: ADME, organism-based; conditions: read-out: beta t1/2 (converted)
Outline: (§2)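 250 mg racemic MHD infused intravenously over 30 min to 12 healthy adults. Plasma was drawn at 0 to 30 min and up to 72 h, and urine was fractionated to 72 h. Enantioselective HPLC was used. Renal clearance was Ae/AUC; Vss was CL_T·MRT (AUMC/AUC). Urinary half-life came from log-linear slopes between 4–18 h and 40–64 h.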

[4] = AUC in human at 250 mg, iv administered as infusion over 30 mins by non-enantiospecific assay based high-performance liquid chromatography; type: ADME, organism-based; parameters: time < 0.5 hr, dose 250 mg, route intravenous; conditions: plasma
Outline: (§3)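 Crossover of 12 healthy adults: 250 mg racemic MHD infused intravenously over 30 min versus a 300 mg oral tablet, with at least one week of washout. Plasma MHD was measured by non-enantioselective HPLC-UV at 210 nm after C18 solid-phase extraction (LOQ 0.1 µmol/L). Bioavailability f was the dose-corrected ratio of oral to intravenous AUC.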

[5] = AUC (0 to 72 hrs) in human at 150 mg, iv administered as single dose by high-performance liquid chromatography; type: ADME, organism-based; parameters: dose 150 mg, time < 72 hr, route intravenous; conditions: plasma
Outline: (§4)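 Pilot ascending-dose study: one healthy subject per level received 150, 200 or 250 mg racemic MHD intravenously as a single dose. Plasma was sampled to 72 h and assayed by non-enantioselective and enantioselective HPLC. AUC(0-72h) was computed by the linear trapezoidal method.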

[6] = AUC (0 to 72 hrs) in human at 200 mg, iv administered as single dose by high-performance liquid chromatography; type: ADME, organism-based; parameters: dose 200 mg, time < 72 hr, route intravenous; conditions: plasma; outline: as §4
[7] = AUC (0 to 72 hrs) in human at 250 mg, iv administered as single dose by high-performance liquid chromatography; type: ADME, organism-based; parameters: dose 250 mg, time < 72 hr, route intravenous; conditions: plasma; outline: as §4
[8] = Drug excretion in human urine assessed as total amount of drug eliminated at 150 mg, iv administered as single dose measured for 72 hrs post-dose by high-performance liquid chromatography; type: ADME, organism-based; conditions: read-out: Ae
Outline: (§5)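 Pilot ascending-dose study: one subject per level received single intravenous racemic MHD (150, 200, 250 mg). Urine was pooled 0–72 h, and unchanged drug was measured by HPLC as percent of dose excreted. Renal clearance was the amount excreted unchanged divided by plasma AUC.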

[9] = Drug excretion in human urine assessed as total amount of drug eliminated at 200 mg, iv administered as single dose measured for 72 hrs post-dose by high-performance liquid chromatography; type: ADME, organism-based; conditions: read-out: Ae; outline: as §5
[10] = Drug excretion in human urine assessed as total amount of drug eliminated at 250 mg, iv administered as single dose measured for 72 hrs post-dose by high-performance liquid chromatography; type: ADME, organism-based; conditions: read-out: Ae; outline: as §5
[11] = Total plasma clearance in human at 150 mg, iv administered as single dose by high-performance liquid chromatography; type: ADME, organism-based
Outline: (§6)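 Pilot study: single intravenous racemic MHD at 150, 200 or 250 mg, one subject per dose. Plasma was sampled to 72 h and analysed by HPLC. Total plasma clearance was computed as Dose/AUC, with AUC from the linear trapezoidal rule.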

[12] = Total plasma clearance in human at 200 mg, iv administered as single dose by high-performance liquid chromatography; type: ADME, organism-based; outline: as §6
[13] = Total plasma clearance in human at 250 mg, iv administered as single dose by high-performance liquid chromatography; type: ADME, organism-based; outline: as §6
[14] = Renal clearance in human at 150 mg, iv administered as single dose by high-performance liquid chromatography; type: ADME, organism-based, Kidney; conditions: in vivo; outline: as §5
[15] = Renal clearance in human at 200 mg, iv administered as single dose by high-performance liquid chromatography; type: ADME, organism-based, Kidney; conditions: in vivo; outline: as §5
[16] = Renal clearance in human at 250 mg, iv administered as single dose by high-performance liquid chromatography; type: ADME, organism-based, Kidney; conditions: in vivo; outline: as §5
[17] = Oral bioavailability in human at 300 mg administered as one-film coated tablet by non-enantiospecific assay based high-performance liquid chromatography; type: ADME, organism-based; conditions: in vivo; outline: as §3
[18] = tested on: Plasma; experiment: Drug level in human plasma at 400 mg, po; type: ADME, cell-free
[19] = Tmax in human at 300 mg, po administered as one-film coated tablet by high-performance liquid chromatography; type: ADME, organism-based; conditions: in vivo
Outline: (§7)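 Healthy adults (6 male, 6 female), single 300 mg film-coated tablet by mouth, fasting, in a randomized two-way crossover with at least one week of washout. Venous heparinized blood was drawn at 0–72 h. Plasma was separated at 2200 g and stored at -80 °C. Non-enantioselective and enantioselective HPLC were used. Cmax/tmax were the observed peak; AUC was by linear trapezoidal rule.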

[20] = Cmax in human at 300 mg, po administered as one-film coated tablet by high-performance liquid chromatography; type: ADME, organism-based; parameters: dose 300 mg, route oral; conditions: in vivo; outline: as §7
[21] = AUC in human at 300 mg, po administered as one-film coated tablet by high-performance liquid chromatography; type: ADME, organism-based; conditions: plasma; outline: as §7
[22] = Tmax in human treated with monohydroxy derivative of OXC at 250 mg, iv administered as infusion over 30 mins by high-performance liquid chromatography; type: ADME, organism-based; conditions: in vivo
Outline: (§8)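 Healthy adults (6 male, 6 female) in an open randomized two-way crossover with at least one week washout. Venous heparinized plasma was sampled at 0, 5, 10, 15, 20, 25 and 30 min and at 1-72 h after the start of infusion, and stored at -80 C. Analytes were measured by non-enantioselective and enantioselective HPLC. Tmax is the observed time of peak concentration, reported as a median.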

[23] = Cmax in human treated with monohydroxy derivative of OXC at 250 mg, iv administered as infusion over 30 mins by high-performance liquid chromatography; type: ADME, organism-based; parameters: dose 250 mg, route intravenous; conditions: in vivo; outline: as §8
[24] = Tmax in human treated with oxcarbazepine at 300 mg, po administered as one-film coated tablet by high-performance liquid chromatography; type: ADME, organism-based; conditions: in vivo
Outline: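 Healthy adults (6 male, 6 female) took a single dose under fasting conditions in an open randomized two-way crossover with at least one week washout. Heparinized plasma was sampled at 0, 1, 2, 3, 4, 6, 8, 10, 24, 32, 48, 56 and 72 h, and stored at -80 C. Analytes were measured by HPLC (UV 210 nm for MHD). Cmax and Tmax are the highest observed concentration and its time relative to dosing.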

[25] = Cmax in human treated with oxcarbazepine at 300 mg, po administered as one-film coated tablet by high-performance liquid chromatography; type: ADME, organism-based; parameters: dose 300 mg, route oral; conditions: in vivo; outline: as §7
[26] = Renal clearance in human treated with oxcarbazepine at 300 mg, po administered as one-film coated tablet by high-performance liquid chromatography; type: ADME, organism-based, Kidney; conditions: in vivo; outline: as §1
[27] = Apparent terminal half life in human plasma treated with oxcarbazepine at 300 mg, po administered as one-film coated tablet by high-performance liquid chromatography; type: ADME, organism-based; conditions: read-out: betat1/2(app) (converted)
Outline: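 Healthy adult volunteers (6 male, 6 female), randomized two-way crossover with at least one week washout; single oral 300 mg film-coated oxcarbazepine tablet, fasting. Heparinized plasma sampled 0–72 h post dose, stored -80 C; MHD enantiomers quantified by enantioselective HPLC.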

[28] = Renal clearance in human treated with monohydroxy derivative of OXC at 250 mg, iv administered as infusion over 30 mins by high-performance liquid chromatography; type: ADME, organism-based, Kidney; conditions: in vivo; outline: as §2
[29] = Apparent terminal half life in human plasma treated with monohydroxy derivative of OXC at 250 mg, iv administered as infusion over 30 mins by high-performance liquid chromatography; type: ADME, organism-based; conditions: read-out: betat1/2(app) (converted)
Outline: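 Healthy adult volunteers (6 male, 6 female), randomized two-way crossover with at least one week washout; single 250 mg racemic MHD infused i.v. over 30 min. Heparinized plasma sampled 0–30 min then 1–72 h after start of infusion, stored -80 C; enantiomers quantified by enantioselective HPLC.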

[30] = Volume of distribution at steady state in human treated with monohydroxy derivative of OXC at 250 mg, iv administered as infusion over 30 mins by high-performance liquid chromatography; type: ADME, organism-based; conditions: in vivo, read-out: Vdss; outline: as §2
[31] = AUC (0 to 72 hrs) in human treated with monohydroxy derivative of OXC at 150 mg, iv administered as single dose by high-performance liquid chromatography; type: ADME, organism-based; parameters: dose 150 mg, time < 72 hr, route intravenous; conditions: plasma; outline: as §4
[32] = AUC (0 to 72 hrs) in human treated with monohydroxy derivative of OXC at 200 mg, iv administered as single dose by high-performance liquid chromatography; type: ADME, organism-based; parameters: time < 72 hr, dose 200 mg, route intravenous; conditions: plasma; outline: as §4
[33] = AUC (0 to 72 hrs) in human treated with monohydroxy derivative of OXC at 250 mg, iv administered as single dose by high-performance liquid chromatography; type: ADME, organism-based; parameters: dose 250 mg, time < 72 hr, route intravenous; conditions: plasma; outline: as §4
[34] = Total plasma clearance in human treated with monohydroxy derivative of OXC at 150 mg, iv administered as single dose by high-performance liquid chromatography; type: ADME, organism-based; outline: as §6
[35] = Total plasma clearance in human treated with monohydroxy derivative of OXC at 200 mg, iv administered as single dose by high-performance liquid chromatography; type: ADME, organism-based; outline: as §6
[36] = Total plasma clearance in human treated with monohydroxy derivative of OXC at 250 mg, iv administered as single dose by high-performance liquid chromatography; type: ADME, organism-based; outline: as §6
[37] = AUC (0 to 32/48 hrs) in human treated with oxcarbazepine at 300 mg, po administered as one-film coated tablet by high-performance liquid chromatography; type: ADME, organism-based; conditions: plasma; outline: as §7

half-life [2]: 10.3 h
half-life [3]: 14.2 h
SMILES: NC(=O)N1c2ccccc2C[C@@H](O[C@@H]2O[C@H](C(=O)O)[C@@H](O)[C@H](O)[C@H]2O)c2ccccc21
dose excreted [1]: 5.62%

AUC at 0.5 h [4]: 261 µM·h
AUC(0-t) at 72 h [5]: 109 µM·h
AUC(0-t) at 72 h [6]: 142 µM·h
AUC(0-t) at 72 h [7]: 280 µM·h
clearance [11]: 90 mL/min
clearance [12]: 92 mL/min
clearance [13]: 58.5 mL/min
CL renal [14]: 21.8 mL/min
CL renal [15]: 28.3 mL/min
CL renal [16]: 25 mL/min
SMILES: NC(=O)N1c2ccccc2CC(O)c2ccccc21 (racemic) [LICARBAZEPINE]
dose excreted at 72 h [8]: 24.3%
dose excreted at 72 h [9]: 30.7%
dose excreted at 72 h [10]: 42.8%

bioavailability [17]: 99%
Drug uptake [18]: 2%
Tmax [19]: 1 h
Cmax [20]: 2000 nM
AUC [21]: 6.8 µM·h
Tmax [22]: 0.5 h
Cmax [23]: 80 nM
SMILES: NC(=O)N1c2ccccc2CC(=O)c2ccccc21 [OXCARBAZEPINE]

half-life [2]: 10.8 h
half-life [3]: 9.9 h
SMILES: NC(=O)N1c2ccccc2C[C@H](O[C@@H]2O[C@H](C(=O)O)[C@@H](O)[C@H](O)[C@H]2O)c2ccccc21
dose excreted [1]: 38.8%

SMILES: NC(=O)N1c2ccccc2[C@@H](O)[C@H](O)c2ccccc21
dose excreted [1]: 2.7%
Tmax [24]: 24 h
Cmax [25]: 200 nM
Tmax [22]: 8 h
Cmax [23]: 240 nM

CL renal [26]: 16.7 mL/min
half-life [27]: 15.8 h
half-life [2]: 7 h
CL renal at 0.5 h [28]: 15 mL/min
half-life [29]: 9 h
Vd [30]: 54.7 L
half-life [3]: 9 h
Tmax [24]: 3.5 h
Cmax [25]: 3000 nM
AUC(0-t) at 72 h [31]: 55.7 µM·h
AUC(0-t) at 72 h [32]: 59.1 µM·h
AUC(0-t) at 72 h [33]: 132 µM·h
clearance [34]: 88.3 mL/min
clearance [35]: 111 mL/min
clearance [36]: 62.2 mL/min
SMILES: NC(=O)N1c2ccccc2C[C@@H](O)c2ccccc21
dose excreted [1]: 4.85%

AUC at 48 h [37]: 241 µM·h
CL renal [26]: 18.3 mL/min
half-life [2]: 8.5 h
CL renal at 0.5 h [28]: 15 mL/min
half-life [29]: 10.6 h
Vd [30]: 45.9 L
Cmax [25]: 11000 nM
AUC(0-t) at 72 h [31]: 69 µM·h
AUC(0-t) at 72 h [32]: 92.2 µM·h
AUC(0-t) at 72 h [33]: 192 µM·h
clearance [34]: 71.2 mL/min
clearance [35]: 71.2 mL/min
clearance [36]: 42.7 mL/min
SMILES: NC(=O)N1c2ccccc2C[C@H](O)c2ccccc21 [ESLICARBAZEPINE]
dose excreted [1]: 21.8%
